{"data": "Published values gathered from unrelated publications", "Tspo": "Translocator protein (Tspo, Rattus norvegicus, UniProt P16257)", "GLP2R": "Glucagon-like peptide 2 receptor (GLP2R, Homo sapiens, UniProt O95838)", "Melanocortin receptor 4": "Melanocortin receptor 4 (Mus musculus, UniProt P56450)", "note": "Each line is one published result; the experiments were not run side by side."}
{"Structure (SMILES)": "CNc1nc(C#Cc2ccccc2)nc2c1ncn2[C@H]1[C@H](O)[C@H](O)[C@@H]2C[C@@H]21", "target": "Tspo", "observed": "ligand displacement", "technique": "radioligand", "quantity": "Ki", "result": "> 10 µM"}
{"Structure (SMILES)": "CC[C@H](C)[C@H](NC(=O)[C@H](CC(=O)O)NC(=O)[C@H](CO)NC(=O)[C@@H](NC(=O)[C@H](Cc1ccccc1)NC(=O)[C@@H](NC(=O)CNC(=O)[C@H](CC(=O)O)NC(=O)[C@H](C)NC(=O)[C@@H](N)Cc1c[nH]cn1)[C@@H](C)O)[C@@H](C)O)C(=O)N[C@@H](CC(N)=O)C(=O)N[C@@H](CCCCN)C(=O)N[C@H](C(=O)N[C@@H](CC(C)C)C(=O)N[C@@H](CC(=O)O)C(=O)N[C@@H](CC(=O)O)C(=O)N[C@@H](CCSC)C(=O)N[C@@H](C)C(=O)N[C@@H](C)C(=O)N[C@@H](CCCCN)C(=O)N[C@@H](CCC(=O)O)C(=O)N[C@@H](Cc1ccccc1)C(=O)N[C@@H](CC(C)C)C(=O)N[C@@H](CCCCN)C(=O)N[C@@H](Cc1c[nH]c2ccccc12)C(=O)N[C@@H](CC(C)C)C(=O)N[C@H](C(=O)N[C@@H](CC(N)=O)C(=O)N[C@H](C(=O)N[C@@H](CCCCN)C(=O)N[C@H](C(=O)N[C@H](C(=O)N[C@@H](CCC(N)=O)C(=O)O)[C@@H](C)O)C(C)C)[C@@H](C)O)[C@@H](C)CC)[C@@H](C)CC", "target": "GLP2R", "observed": "reporter gene", "action": "agonist", "technique": "luciferase", "quantity": "EC50", "result": "0.033 µM"}
{"Structure (SMILES)": "CCOC(=O)[C@@]12C[C@@H]1[C@@H](n1ccc3c(NC)nc(I)nc31)[C@H](O)[C@@H]2O", "target": "Tspo", "observed": "ligand displacement", "technique": "radioligand", "quantity": "Ki", "result": "> 10 µM"}
{"Structure (SMILES)": "Cc1cc2nc3c(=O)[nH]c(=O)nc-3n(C[C@H](O)[C@H](O)[C@H](O)COP(=O)(O)OP(=O)(O)OC[C@H]3O[C@@H](n4cnc5c(N)ncnc54)[C@H](O)[C@@H]3O)c2cc1C", "target": "Dihydrolipoyl dehydrogenase, mitochondrial (DLD, Homo sapiens, UniProt P09622)", "observed": "binding", "setting": "lysate", "quantity": "Kd", "result": "641 nM"}
{"Structure (SMILES)": "N=C(N)NCCC[C@H](NC(=O)[C@H](CC(=O)O)NC(=O)[C@H](Cc1c[nH]c2ccccc12)NC(=O)[C@H](CCCNC(=N)N)NC(=O)[C@@H](N)Cc1ccccc1)C(=O)N[C@@H](Cc1ccccc1)C(=O)NCC(=O)O", "target": "Melanocortin receptor 4", "observed": "reporter gene", "action": "agonist", "quantity": "EC50", "result": "47.4 µM"}
{"Structure (SMILES)": "CC/C=C\\C/C=C\\C/C=C\\C/C=C\\C/C=C\\CCCC(=O)O", "target": "Peroxisome proliferator-activated receptor delta (PPARD, Homo sapiens, UniProt Q03181)", "observed": "reporter gene", "action": "agonist", "technique": "luciferase", "quantity": "EC50", "result": "90.5 µM"}
{"Structure (SMILES)": "CNc1nc(C#Cc2ccc(Cl)s2)nc2c1ncn2[C@H]1[C@H](O)[C@H](O)[C@]2(C(=O)O)C[C@H]12", "target": "Tspo", "observed": "ligand displacement", "technique": "radioligand", "quantity": "Ki", "result": "> 10 µM"}
{"Structure (SMILES)": "N#Cc1ccc(COc2cccc(C3CCN(Cc4nc5ccc(C(=O)O)cc5n4C[C@@H]4CCO4)CC3)n2)c(F)c1", "target": "GLP2R", "observed": "cAMP", "action": "agonist", "quantity": "EC50", "result": "> 20 µM"}
{"Structure (SMILES)": "CSCC[C@H](NC(=O)[C@@H](NC(=O)[C@@H](N)Cc1ccc(O)cc1)C(C)C)C(=O)NCC(=O)O", "target": "Melanocortin receptor 4", "observed": "reporter gene", "action": "agonist", "quantity": "EC50", "result": "> 100 µM"}
{"Structure (SMILES)": "O=C(OC[C@H]1O[C@@H](OC(=O)c2cc(O)c(O)c(OC(=O)c3cc(O)c(O)c(O)c3)c2)[C@H](OC(=O)c2cc(O)c(O)c(OC(=O)c3cc(O)c(O)c(O)c3)c2)[C@@H](OC(=O)c2cc(O)c(O)c(OC(=O)c3cc(O)c(O)c(O)c3)c2)[C@@H]1OC(=O)c1cc(O)c(O)c(OC(=O)c2cc(O)c(O)c(O)c2)c1)c1cc(O)c(O)c(OC(=O)c2cc(O)c(O)c(O)c2)c1", "target": "Replicase polyprotein 1ab, main protease (rep, Severe acute respiratory syndrome coronavirus 2, UniProt P0DTD1)", "observed": "binding", "technique": "SPR", "quantity": "Kd", "result": "1100 nM"}
{"Structure (SMILES)": "CCOC(=O)[C@@]12C[C@@H]1[C@@H](n1ccc3c(NC4CC4)nc(C#Cc4ccccc4)nc31)[C@H](O)[C@@H]2O", "target": "Tspo", "observed": "ligand displacement", "technique": "radioligand", "quantity": "Ki", "result": "> 10 µM"}
{"Structure (SMILES)": "N=C(N)NCCC[C@H](NC(=O)[C@H](CC(=O)O)NC(=O)[C@H](Cc1c[nH]c2ccccc12)NC(=O)[C@@H](N)CCCNC(=N)N)C(=O)N[C@@H](Cc1ccccc1)C(=O)NCC(=O)O", "target": "Melanocortin receptor 4", "observed": "reporter gene", "action": "agonist", "quantity": "EC50", "result": "> 100 µM"}
{"Structure (SMILES)": "CNc1nc(C#Cc2ccc(Cl)s2)nc2c1ncn2[C@H]1[C@H](O)[C@H](O)[C@]2(C(=O)OCCc3ccccc3)C[C@H]12", "target": "Tspo", "observed": "ligand displacement", "technique": "radioligand", "quantity": "Ki", "result": "> 10 µM"}
{"Structure (SMILES)": "CC[C@H](C)[C@H](NC(=O)[C@H](CO)NC(=O)[C@H](Cc1ccc(O)cc1)NC(=O)[C@H](CC(=O)O)NC(=O)[C@H](CO)NC(=O)[C@@H](NC(=O)[C@H](Cc1ccccc1)NC(=O)[C@@H](NC(=O)CNC(=O)[C@H](CCC(=O)O)NC(=O)[C@H](C)NC(=O)[C@@H](N)Cc1ccc(O)cc1)[C@@H](C)O)[C@@H](C)CC)C(=O)N[C@@H](C)C(=O)N[C@@H](CCSC)C(=O)N[C@@H](CC(=O)O)C(=O)N[C@@H](CCCCN)C(=O)N[C@H](C(=O)N[C@@H](Cc1c[nH]cn1)C(=O)N[C@@H](CCC(N)=O)C(=O)N[C@@H](CCC(N)=O)C(=O)N[C@@H](CC(=O)O)C(=O)N[C@@H](Cc1ccccc1)C(=O)N[C@H](C(=O)N[C@@H](CC(N)=O)C(=O)N[C@@H](Cc1c[nH]c2ccccc12)C(=O)N[C@@H](CC(C)C)C(=O)N[C@@H](CC(C)C)C(=O)N[C@@H](C)C(=O)N[C@@H](CCC(N)=O)C(=O)N[C@@H](CCCCN)C(=O)NCC(=O)N[C@@H](CCCCN)C(=O)N[C@@H](CCCCN)C(=O)N[C@@H](CC(N)=O)C(=O)N[C@@H](CC(=O)O)C(=O)N[C@@H](Cc1c[nH]c2ccccc12)C(=O)N[C@@H](CCCCN)C(=O)N[C@@H](Cc1c[nH]cn1)C(=O)N[C@@H](CC(N)=O)C(=O)N[C@H](C(=O)N[C@H](C(=O)N[C@@H](CCC(N)=O)C(=O)O)[C@@H](C)O)[C@@H](C)CC)C(C)C)[C@@H](C)CC", "target": "GLP2R", "observed": "reporter gene", "action": "agonist", "technique": "luciferase", "quantity": "EC50", "result": "> 1 µM"}
{"Structure (SMILES)": "CSCC[C@H](NC(=O)[C@@H](NC(=O)[C@@H](N)Cc1ccc(O)cc1)C(C)C)C(=O)NCC(=O)N[C@@H](Cc1c[nH]cn1)C(=O)N[C@@H](Cc1ccccc1)C(=O)O", "target": "Melanocortin receptor 4", "observed": "reporter gene", "action": "agonist", "quantity": "EC50", "result": "> 100 µM"}
